Measured values: ChEMBL document CHEMBL4680238, “Novel octapeptide-DTX prodrugs targeting MMP-7 as effective agents for the treatment of colorectal cancer with lower systemic toxicity” (Eur J Med Chem, 2020)

What was measured:
SW-620 = assay: Cytotoxicity against human SW-620 cells assessed as reduction in cell viability after 72 hrs by MTT assay; assay type: functional, cell-based; settings: SW-620, 72 h
Procedure, shortened: (§1)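 Cells seeded at 5000/well and precultured 1 day. HCT116 grown in McCoy's 5A + 10% FBS; SW620 and HEK293 in DMEM + 10% FBS; CCD18Co in DMEM + 15% FBS. Compounds from 0.1 M DMSO stocks were tested at 10^-10 to 10^-4 mol/L in sixplicate: HCT116 and HEK293 for 48 h, SW620 and CCD18Co for 72 h, at 37 °C, 5% CO2. MTT (5 mg/mL) added for 4 h, then A570 read; IC50 estimated.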

HCT-116 [1] = assay: Cytotoxicity against human HCT-116 cells assessed as reduction in cell viability after 48 hrs by MTT assay; assay type: functional, cell-based; settings: HCT-116, 48 h; procedure, shortened: as §1
CCD-18Co = assay: Cytotoxicity against human CCD-18Co cells assessed as reduction in cell viability after 72 hrs by MTT assay; assay type: cell-based; procedure, shortened: as §1
HEK293 = assay: Cytotoxicity against HEK293 cells assessed as reduction in cell viability after 48 hrs by MTT assay; assay type: cell-based; settings: Homo sapiens, HEK293, 48 h; procedure, shortened: as §1
HCT-116 [2] = assay: Antitumour activity against human HCT-116 cells xenografted in BALB/c nude mouse assessed as tumour growth inhibition at 5 mg/kg, ip administered once for every 7 days for 14 days relative to control; assay type: functional; settings: HCT-116, ip, 336 h, time 14 day, read-out: TGI
Procedure, shortened: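 Male BALB/c nude mice received s.c. HCT116 cells (2 × 10^6 in 0.2 mL PBS). Once tumours reached 100-200 mm3, mice were randomized into groups of six. Dosing was ip, 0.1 mL/10 g, once every 7 days, in DMSO 0.5%/castor oil 5%/ethanol 5%/saline 89.5%; vehicle controls got solvent. Caliper volume V = L×W²×0.52 read every 2-3 days. Tumours excised and weighed on day 14.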

[3] = Toxicity in BALB/c nude mouse xenografted with human HCT-116 cells assessed as reduction in body weight at 5 mg/kg, ip administered once for every 7 days for 14 days relative to control; assay type: organism-based; parameters: scale not given: the % may be the effect or the level left; settings: in vivo, 336 h, time 14 day
Procedure, shortened: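 HCT116 s.c. xenografts in male BALB/c nude mice, n = 6 per group. Dosing was ip once every 7 days for 2 weeks in DMSO/castor oil/ethanol/saline; vehicle controls got solvent. Body weight recorded every other day or every three days. Weight loss taken at day 14. Mean ± SD.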

[4] = Toxicity in BALB/c nude mouse xenografted with human HCT-116 cells assessed as necrosis in liver at 5 mg/kg, ip administered once for every 7 days for 14 days by H and E staining based assay; assay type: organism-based; settings: in vivo, 336 h, time 14 day
Procedure, shortened: (§2)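 At the end of the 14-day ip xenograft study (HCT116, BALB/c nude), heart and liver were collected from vehicle and molar-equivalent dose groups. Tissues fixed in 10% formalin in PBS and stained with H&E. Liver examined at 400×, heart at 100×.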

[5] = Toxicity in BALB/c nude mouse xenografted with human HCT-116 cells assessed as disordered myocardial fiber in heart at 5 mg/kg, ip administered once for every 7 days for 14 days by H and E staining based assay; assay type: organism-based; settings: in vivo, 336 h, time 14 day; procedure, shortened: as §2
[6] = Toxicity in BALB/c nude mouse xenografted with human HCT-116 cells assessed as inflammatory cell invasion in heart at 5 mg/kg, ip administered once for every 7 days for 14 days by H and E staining based assay; assay type: organism-based; settings: in vivo, 336 h, time 14 day; procedure, shortened: as §2

## CC(=O)O[C@@]12CO[C@@H]1C[C@H](O)[C@@]1(C)C(=O)[C@H](O)C3=C(C)[C@@H](OC(=O)[C@H](O)[C@@H](NC(=O)OC(C)(C)C(F)(F)F)c4ccccc4)C[C@@](O)([C@@H](OC(=O)c4cccc(F)c4)[C@H]21)C3(C)C
SW-620
  IC50: 280 nM
HCT-116 [1]
  IC50: 0.1 nM
CCD-18Co
  IC50: 17100 nM
HEK293
  IC50: 360 nM
HCT-116 [2]
  inhibition in vivo at 5 mg/kg: 41.9%
[3]
  Activity: 9.5%
[4]
  Activity: Toxic
[5]
  Activity: Toxic
[6]
  Activity: Toxic
